From ChEMBL document CHEMBL2157980, “Discovery of SCH 900229, a Potent Presenilin 1 Selective γ-Secretase Inhibitor for the Treatment of Alzheimer's Disease” (ACS Med Chem Lett, 2012)

Columns and labels:
[1] = Selectivity ratio of IC50 for PS2 gamma-secretase to IC50 for PS1 gamma-secretase
Method in brief: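 Inhibitors were tested against reconstituted γ-secretase complexes containing PS1 or PS2. The result is expressed as the PS2/PS1 ratio of IC50 values.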

[2] = molecular target: T1, Presenilin-1 (Homo sapiens, UniProt P49768); experiment: Inhibition of PS1 gamma-secretase assessed as reduction of amyloid beta-40 production by membrane based assay
Method in brief: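 Aβ40 production was measured in a membrane-based assay. IC50 was the average of at least two measurements, with standard deviation 20%.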

[3] = molecular target: Presenilin-2 (Homo sapiens, UniProt P49810); experiment: Inhibition of PS2 gamma-secretase expressed in HEK cells harboring Awe-Lon gene assessed as reduction of amyloid beta-42 production; format: cell-based, HEK293
[4] = tested on: Mus musculus; experiment: Antialzheimer activity in transgenic CRND8 mouse assessed as decrease of amyloid beta-40 level in plasma at 30 mg/kg, po after 3 hrs; format: functional; set-up: scale not given: the % may be the effect or the level left
Method in brief: (§1)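 CRND8 mice were dosed orally at 30 mg/kg. Aβ40 in plasma and cortex was measured 3 h post-dose and reported as % change, negative for lowering and positive for increase.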

[5] = tested on: Mus musculus; experiment: Antialzheimer activity in transgenic CRND8 mouse assessed as decrease of amyloid beta-40 level in cortex at 30 mg/kg, po after 3 hrs; format: functional; set-up: scale not given: the % may be the effect or the level left; method in brief: as §1
[6] = molecular target: T1, Presenilin-1; experiment: Inhibition of PS1 gamma-secretase expressed in HEK cells harboring Awe-Lon gene assessed as reduction of amyloid beta-40 production; format: cell-based, HEK293
Method in brief: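 Cell-based Aβ40 production assay in HEK293 cells carrying APP Awe-Lon. IC50 was the average of at least two determinations, with standard deviation 20%.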

[7] = tested on: Mus musculus; experiment: Antialzheimer activity in transgenic CRND8 mouse assessed as increase of amyloid beta-40 level in plasma at 30 mg/kg, po after 3 hrs; format: functional; method in brief: as §1

Sequence of Presenilin-2 (P49810 1-297 limits assumed): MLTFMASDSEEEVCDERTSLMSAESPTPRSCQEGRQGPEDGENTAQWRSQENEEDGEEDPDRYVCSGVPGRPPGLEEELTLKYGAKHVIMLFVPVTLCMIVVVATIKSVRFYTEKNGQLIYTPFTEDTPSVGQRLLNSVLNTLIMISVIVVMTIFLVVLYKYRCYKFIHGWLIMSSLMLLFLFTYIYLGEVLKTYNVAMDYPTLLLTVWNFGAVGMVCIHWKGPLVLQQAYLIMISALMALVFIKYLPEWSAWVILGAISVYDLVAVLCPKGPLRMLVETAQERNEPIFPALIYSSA
Sequence of Presenilin-2 (P49810 298-448 limits assumed): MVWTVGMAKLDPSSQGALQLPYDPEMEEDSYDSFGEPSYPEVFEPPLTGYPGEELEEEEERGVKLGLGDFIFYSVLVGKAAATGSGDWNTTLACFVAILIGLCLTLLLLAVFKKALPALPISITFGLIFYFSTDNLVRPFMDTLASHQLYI

Row | SMILES | Ratio IC50 [1] | IC50 [2] [µM] | IC50 [3] [µM] | IC50 [6] [µM] | Activity [4] [%] | Activity [5] [%] | Activity [7] [%]
1 | CC(C)S(=O)(=O)CC[C@@H]1OCC[C@@]2(S(=O)(=O)c3ccc(Cl)cc3)c3c(F)ccc(F)c3OC[C@@H]12 (racemic) [listing 1 of 2 here] | 6 |  |  |  |  |  | 
2 | CC(C)S(=O)(=O)CC[C@@H]1OCC[C@@]2(S(=O)(=O)c3ccc(Cl)cc3)c3c(F)ccc(F)c3OC[C@@H]12 (racemic) [listing 2 of 2 here] |  | 0.024 | 0.01 | 0.026 | 20 | 57 | 
3 | O=S(=O)(c1ccc(Cl)cc1)[C@@]12CCO[C@@H](CCO)[C@@H]1COc1c(F)ccc(F)c12 |  | 0.02 | 0.008 | 0.018 |  |  | 

Further lines, with some results ahead:

Row | Ratio IC50 [1] | IC50 [2] [µM] | IC50 [3] [µM] | IC50 [6] [µM] | SMILES | Activity [4] [%] | Activity [5] [%] | Activity [7] [%]
4 | 6 | 0.022 | 0.016 | 0.037 | N#CCC[C@@H]1OCC[C@@]2(S(=O)(=O)c3ccc(Cl)cc3)c3c(F)ccc(F)c3OC[C@@H]12 (racemic) |  |  | 18
5 |  | 0.32 |  |  | O=S(=O)(c1ccc(Cl)cc1)[C@]12CCO[C@H](CCO)[C@H]1COc1c(F)ccc(F)c12 |  |  | 
